Reference: article PMC4358770 (Journal of medicinal chemistry, 2010)
Like-named read-outs stand apart in the source and are kept apart here. Each block holds one compound with its values, some of them ahead of it.

How the values were obtained:
[1] = Chemical stability at pH 1.4 and 37 °C, monitored by HPLC; format: physicochemical; settings: for t1/2 of hydrolysis at pH 1.4: pH 1.4, 37 °C, KCl/HCl buffer
[2] = Stability in human blood serum at 37 °C; format: in vitro ADME
rabbit IOP [3] = assay: IOP measurements in normotensive rabbits; format: in vivo, New Zealand white rabbits
How it was run: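 Male New Zealand white rabbits (2.5 ± 0.5 kg) on a 12 h/12 h light/dark cycle. Test compound was applied unilaterally to the cornea at 100 μM in 10 μL, with 0.9% saline vehicle in the contralateral eye. Design was blinded, with two baseline readings by rebound tonometer and follow-up to 8 h. Dose–response used 1 nM–100 μM, taking the maximal response per dose. […] Mean-time effect was the time from 50% maximal IOP decrease to 50% recovery. Mean ± SEM of 8–10 experiments.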

rabbit IOP [4] = settings: topically applied to New Zealand white rabbits; cited from earlier work
[5] = pH 1.4, 37 °C; cited from earlier work
[6] = molecular target: calf intestine alkaline phosphatase (Bos taurus, UniProt P19111); assay: Hydrolysis by alkaline phosphatase; settings: for degradation by alkaline phosphatase after 3 h: 0.2 mg analogue/77.5 μL, 12.5 units of AP, 37 °C; for resistance to hydrolysis by alkaline phosphatase: over 30 min at 37 °C
Chain of calf intestine alkaline phosphatase (P19111 20-533): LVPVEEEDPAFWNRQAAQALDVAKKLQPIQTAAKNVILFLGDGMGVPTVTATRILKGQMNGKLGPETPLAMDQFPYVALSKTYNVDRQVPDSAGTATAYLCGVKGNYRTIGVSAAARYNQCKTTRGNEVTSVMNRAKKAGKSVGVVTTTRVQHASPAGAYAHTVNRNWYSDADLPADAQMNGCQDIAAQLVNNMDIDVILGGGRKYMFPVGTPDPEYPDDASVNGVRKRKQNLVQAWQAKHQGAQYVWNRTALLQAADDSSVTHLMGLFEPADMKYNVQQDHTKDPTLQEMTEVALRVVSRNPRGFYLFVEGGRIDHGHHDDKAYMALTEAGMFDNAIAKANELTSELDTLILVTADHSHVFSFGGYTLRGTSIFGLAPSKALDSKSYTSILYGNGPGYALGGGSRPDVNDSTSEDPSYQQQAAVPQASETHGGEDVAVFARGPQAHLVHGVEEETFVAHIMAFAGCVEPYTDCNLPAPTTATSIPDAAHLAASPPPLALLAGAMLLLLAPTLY

[7] = pKa and ionization of the terminal phosphate/phosphonate; format: physicochemical; settings: pH 7.4, terminal phosphate/phosphonate
P2Y1R = settings: read-out: EC50 at P2Y1R; cited from earlier work
[8] = cited from earlier work
turkey P2Y1 receptor = turkey P2Y1 receptor (Meleagris gallopavo, UniProt P49652); format: cell-based
Chain of turkey P2Y1 receptor (P49652 whole entry): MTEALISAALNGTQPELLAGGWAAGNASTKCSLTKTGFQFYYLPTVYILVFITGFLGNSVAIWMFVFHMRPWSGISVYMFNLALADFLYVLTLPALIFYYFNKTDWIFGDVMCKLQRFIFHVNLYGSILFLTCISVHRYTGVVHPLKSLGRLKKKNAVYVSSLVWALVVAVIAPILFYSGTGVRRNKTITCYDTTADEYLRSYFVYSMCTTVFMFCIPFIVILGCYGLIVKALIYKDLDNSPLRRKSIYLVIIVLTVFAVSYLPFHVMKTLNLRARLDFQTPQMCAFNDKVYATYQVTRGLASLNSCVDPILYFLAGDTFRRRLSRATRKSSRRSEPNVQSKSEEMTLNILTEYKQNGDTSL

NTPDase1 = molecular target: T1, NTPDase1 (Homo sapiens, UniProt P49961); assay: NTPDase1 hydrolysis assay; format: in vitro ADME; settings: 100 μM substrate; vs 100 μM ATP set at 100%
T1 sequence (P49961 1-510): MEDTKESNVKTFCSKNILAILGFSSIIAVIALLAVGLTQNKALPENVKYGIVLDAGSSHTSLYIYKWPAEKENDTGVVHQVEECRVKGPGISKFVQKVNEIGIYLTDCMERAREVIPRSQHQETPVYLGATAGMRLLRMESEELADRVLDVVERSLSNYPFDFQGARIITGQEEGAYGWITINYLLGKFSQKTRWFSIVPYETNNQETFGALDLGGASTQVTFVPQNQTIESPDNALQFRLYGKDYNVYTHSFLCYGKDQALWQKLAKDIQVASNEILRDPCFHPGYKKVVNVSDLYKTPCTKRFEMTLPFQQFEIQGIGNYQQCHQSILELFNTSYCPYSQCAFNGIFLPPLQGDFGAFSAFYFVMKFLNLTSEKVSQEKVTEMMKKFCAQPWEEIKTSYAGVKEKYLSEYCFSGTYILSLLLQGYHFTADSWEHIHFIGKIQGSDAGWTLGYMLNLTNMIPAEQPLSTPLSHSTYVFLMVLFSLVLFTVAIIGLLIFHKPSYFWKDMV

NTPDase2 = molecular target: T2, NTPDase2 (Homo sapiens, UniProt Q9Y5L3); assay: NTPDase2 hydrolysis assay; format: in vitro ADME; settings: 100 μM substrate; vs 100 μM ATP set at 100%
T2 sequence (Q9Y5L3 1-495): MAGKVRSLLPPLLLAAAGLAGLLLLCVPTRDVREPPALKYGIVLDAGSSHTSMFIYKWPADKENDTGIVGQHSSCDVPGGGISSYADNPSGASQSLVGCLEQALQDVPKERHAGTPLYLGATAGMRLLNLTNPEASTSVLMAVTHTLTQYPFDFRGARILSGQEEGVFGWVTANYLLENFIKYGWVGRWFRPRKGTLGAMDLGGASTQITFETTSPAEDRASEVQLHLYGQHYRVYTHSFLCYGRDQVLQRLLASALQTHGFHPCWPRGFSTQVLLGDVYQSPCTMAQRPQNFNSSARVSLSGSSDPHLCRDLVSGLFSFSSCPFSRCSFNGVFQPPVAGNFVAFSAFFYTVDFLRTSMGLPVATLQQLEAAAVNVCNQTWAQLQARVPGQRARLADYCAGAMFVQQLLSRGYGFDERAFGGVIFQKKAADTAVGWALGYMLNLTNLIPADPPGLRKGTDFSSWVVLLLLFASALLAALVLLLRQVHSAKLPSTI
How it was run: (§1)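 Enzymes were transiently expressed in COS-7 cells. Crude protein extracts were made by sonication, 300g clearing at 4 °C and storage at −80 °C, with protein measured by Bradford. Extract was preincubated 3 min at 37 °C in Tris-Ringer buffer, pH 7.4. […] Activity of untransfected-cell extract was subtracted.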

NTPDase3 = molecular target: T3, NTPDase3 (Homo sapiens, UniProt O75355); assay: NTPDase3 hydrolysis assay; format: in vitro ADME; settings: 100 μM substrate; vs 100 μM ATP set at 100%
T3 sequence (O75355 1-529): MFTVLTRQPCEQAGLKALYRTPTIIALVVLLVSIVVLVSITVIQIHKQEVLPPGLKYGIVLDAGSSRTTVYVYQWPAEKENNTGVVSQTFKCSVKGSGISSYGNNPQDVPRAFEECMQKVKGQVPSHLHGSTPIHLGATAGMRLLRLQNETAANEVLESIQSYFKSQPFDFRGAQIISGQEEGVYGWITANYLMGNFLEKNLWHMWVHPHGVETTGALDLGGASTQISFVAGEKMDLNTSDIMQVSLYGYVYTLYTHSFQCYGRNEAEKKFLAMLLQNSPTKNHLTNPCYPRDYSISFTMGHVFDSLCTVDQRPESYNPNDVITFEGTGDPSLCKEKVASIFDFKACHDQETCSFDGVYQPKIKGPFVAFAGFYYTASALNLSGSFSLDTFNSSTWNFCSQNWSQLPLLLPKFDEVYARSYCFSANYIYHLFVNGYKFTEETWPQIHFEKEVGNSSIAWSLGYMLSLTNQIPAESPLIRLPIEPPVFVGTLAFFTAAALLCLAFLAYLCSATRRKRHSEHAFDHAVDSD
How it was run: as §1

human NPP3 = molecular target: T4, human NPP3 (Homo sapiens, UniProt O14638); assay: NPP3 hydrolysis assay; format: in vitro ADME; settings: 100 μM substrate; vs 100 μM ATP set at 100%
T4 sequence (O14638 1-875): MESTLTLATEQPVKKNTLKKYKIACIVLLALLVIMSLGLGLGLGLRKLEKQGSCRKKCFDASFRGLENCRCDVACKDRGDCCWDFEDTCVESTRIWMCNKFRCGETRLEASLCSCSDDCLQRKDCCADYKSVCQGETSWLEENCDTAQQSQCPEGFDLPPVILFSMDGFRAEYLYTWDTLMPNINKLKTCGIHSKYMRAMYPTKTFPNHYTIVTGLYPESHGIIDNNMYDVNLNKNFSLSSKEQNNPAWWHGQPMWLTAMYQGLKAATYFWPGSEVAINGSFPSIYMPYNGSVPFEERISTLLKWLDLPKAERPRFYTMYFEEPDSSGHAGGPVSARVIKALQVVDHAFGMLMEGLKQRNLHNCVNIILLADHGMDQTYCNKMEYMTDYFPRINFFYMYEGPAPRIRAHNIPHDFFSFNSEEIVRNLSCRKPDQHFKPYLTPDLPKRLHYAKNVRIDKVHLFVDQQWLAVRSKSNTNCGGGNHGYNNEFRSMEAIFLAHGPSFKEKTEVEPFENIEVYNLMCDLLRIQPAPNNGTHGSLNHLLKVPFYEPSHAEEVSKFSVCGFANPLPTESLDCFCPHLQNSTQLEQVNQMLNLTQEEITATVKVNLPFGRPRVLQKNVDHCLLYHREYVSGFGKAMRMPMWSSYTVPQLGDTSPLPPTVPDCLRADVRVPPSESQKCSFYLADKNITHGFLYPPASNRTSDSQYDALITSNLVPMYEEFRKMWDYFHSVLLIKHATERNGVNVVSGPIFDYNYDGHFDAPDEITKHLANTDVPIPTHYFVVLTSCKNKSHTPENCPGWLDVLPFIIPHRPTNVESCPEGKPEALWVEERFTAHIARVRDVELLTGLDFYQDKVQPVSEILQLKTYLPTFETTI

[9] = human blood serum/RPMI-1640, 37 °C

t1/2 of hydrolysis at pH 1.4 [1]: 65 h | degradation in human blood serum over 24 h [2, 9]: 15%
Compound: CSc1nc(N)c2ncn([C@@H]3O[C@H](COP(=O)(O)OP(=O)(O)C(Cl)(Cl)P(=O)(O)O)[C@@H](O)[C@H]3O)c2n1 [analogue 9, β,γ-CCl2-2-MeS-ATP]
duration of the reduction in IOP (mean-time effect) (rabbit IOP [3]; 100 μM, 10 μL): 4.5 h

Compound: Nc1ncnc2c1ncn2[C@@H]1O[C@H](COP(=O)(O)OP(=O)(O)OP(=O)(O)OP(=O)(O)O)[C@@H](O)[C@H]1O [Ap4, adenosine tetraphosphate]
effect on IOP (increase or reduction) (rabbit IOP [4]): reduced

Compound: BP(=O)(OC[C@H]1O[C@@H](n2cnc3c(N)nc(SC)nc32)[C@H](O)[C@@H]1O)OP(=O)(O)CP(=O)(O)O (stereo partly drawn) [analogue 3, 2-MeS-α-B,β,γ-CH2-ATP]
t1/2 of hydrolysis at pH 1.4 [5]: 14.5 h

half-life at 0.248 mM ([2]; human, human blood serum diluted with RPMI-1640 medium): 23.5 h | degradation by alkaline phosphatase after 3 h [6]: 87%
Compound: CSc1nc(N)c2ncn([C@@H]3O[C@H](COP(=O)(O)OP(=O)(O)O)[C@@H](O)[C@H]3O)c2n1 [analogue 7, 2-MeS-ADP]

Compound: BP(=O)(OCC1OC(n2cnc3c(N)nc(SC)nc32)C(O)C1O)OP(=O)(O)C(F)(F)P(=O)(O)O (stereo not drawn) [analogue 10, α-borano-β,γ-CF2-2-MeS-ATP]
resistance to hydrolysis by alkaline phosphatase [6]: completely resistant

fraction ionized at physiological pH [7]: 9%
Compound: CSc1nc(N)c2ncn([C@@H]3O[C@H](COP(=O)(O)OP(=O)(O)CP(=O)(O)O)[C@@H](O)[C@H]3O)c2n1 [analogue 1, 2-MeS-β,γ-CH2-ATP]
duration of the reduction in IOP (mean-time effect) (rabbit IOP [3]; 100 μM, 10 μL): 3.5 h | EC50 (P2Y1R): 80 nM | t1/2 in human blood serum [8]: 12.1 h

Compound: Nc1ncnc2c1ncn2[C@@H]1O[C@H](COP(=O)(O)OP(=O)(O)OP(=O)(O)OC[C@@H]2O[C@H](n3cnc4c(N)ncnc43)[C@@H](O)[C@H]2O)[C@@H](O)[C@H]1O [Ap3A, diadenosine triphosphate]
effect on IOP (increase or reduction) (rabbit IOP [4]): increase IOP

Compound: CC(C)OC(=O)CCC/C=C\C[C@@H]1[C@@H](CC[C@@H](O)CCc2ccccc2)[C@H](O)C[C@@H]1O [latanoprost]
duration of the reduction in IOP (mean-time effect) (rabbit IOP [3]; commercial drug, 0.005%, 40 μL): 5.5 h

Compound: BP(=O)(OC[C@H]1O[C@@H](n2cnc3c(N)nc(SC)nc32)[C@H](O)[C@@H]1O)OP(=O)(O)C(Cl)(Cl)P(=O)(O)O (stereo partly drawn) [analogue 12B, 2-MeS-adenosine-5′-O-(α-boranotriphosphate)-β,γ-CCl2]
fold less potent at P2Y1R than the A isomer 12A (turkey P2Y1 receptor; B isomer vs A isomer): 2 fold | relative hydrolysis by NTPDase1 (NTPDase1): completely resistant | relative hydrolysis by NTPDase2 (NTPDase2): completely resistant | relative hydrolysis by NTPDase3 (NTPDase3): completely resistant | relative hydrolysis by NPP3 (human NPP3): completely resistant

hydrolysis of the starting material at pH 1.4 ([1]; pH 1.4, after 6 days): 15% | degradation in human blood serum over 24 h [2, 9]: completely resistant
Compound: CSc1nc(N)c2ncn([C@@H]3O[C@H](COP(=O)(O)C(Cl)(Cl)P(=O)(O)O)[C@@H](O)[C@H]3O)c2n1 [analogue 14, 2-MeS-Rα,β-dichloromethylene-ADP]

Compound: Nc1ncnc2c1ncn2[C@@H]1O[C@H](COP(=O)(O)OP(=O)(O)OP(=O)(O)OP(=O)(O)OC[C@H]2O[C@@H](n3cnc4c(N)ncnc43)[C@H](O)[C@@H]2O)[C@@H](O)[C@H]1O [Ap4A, diadenosine tetraphosphate]
effect on IOP (increase or reduction) (rabbit IOP [4]): reduced

starting material remaining at pH 1.4 ([1]; pH 1.4, after 30 days): 61%
Compound: CSc1nc(N)c2ncn([C@@H]3O[C@H](COP(=O)(O)C(F)(F)P(=O)(O)O)[C@@H](O)[C@H]3O)c2n1 [analogue 13, 2-MeS-adenosine-5′-O-diphosphate-α,β-difluoromethylene]

Compound: BP(=O)(OC[C@H]1O[C@@H](n2cnc3c(N)nc(SC)nc32)[C@H](O)[C@@H]1O)OP(=O)(O)C(F)(F)P(=O)(O)O (stereo partly drawn) [analogue 10B, 2-MeS-adenosine-5′-O-(α-boranotriphosphate)-β,γ-CF2]
fold reduction in P2Y1R activity vs analogue 8 (turkey P2Y1 receptor; replacement of nonbridging oxygen with BH3): 3 fold | t1/2 of hydrolysis at pH 1.4 [1]: ~8 h

Compound: Nc1ncnc2c1ncn2[C@@H]1O[C@H](COP(=O)(O)OP(=O)(O)O)[C@@H](O)[C@H]1O [ADP]
half-life in human blood serum [2, 9]: 1.4 h | degradation by alkaline phosphatase after 3 h [6]: completely degraded

Compound: α-B,β,γ-CH2-ATP [analogue 2]
t1/2 of hydrolysis at pH 1.4 [5]: 19 h

Compound: BP(=O)(OCC1OC(n2cnc3c(N)nc(SC)nc32)C(O)C1O)OP(=O)(O)C(Cl)(Cl)P(=O)(O)O (stereo not drawn) [analogue 12, α-borano-β,γ-CCl2-2-MeS-ATP]
resistance to hydrolysis by alkaline phosphatase [6]: completely resistant

Compound: 2-MeS-α-borano-ATP (A-isomer) [analogue 4A]
EC50 (P2Y1R): 2.6 nM

Compound: BP(=O)(OC[C@H]1O[C@@H](n2cnc3c(N)nc(SC)nc32)[C@H](O)[C@@H]1O)OP(=O)(O)CP(=O)(O)O (some centres unmarked) [analogue 3B]
EC50 (P2Y1R): 17200 nM

Compound: Nc1ncnc2c1ncn2[C@@H]1O[C@H](COP(=O)(O)OP(=O)(O)OP(=O)(O)OP(=O)(O)OP(=O)(O)OC[C@H]2O[C@@H](n3cnc4c(N)ncnc43)[C@H](O)[C@@H]2O)[C@@H](O)[C@H]1O [Ap5A, diadenosine pentaphosphate]
effect on IOP (increase or reduction) (rabbit IOP [4]): increase IOP
